# Columns and labels:
# [1] = Chemical stability of compound assessed as compound hydrolysis at pH 2.2 at 37.5 degC after 90 mins; assay type: physicochemical; conditions: buffer, pH 2.2, 1.5 h
# How it was run: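 (3*,6R) epimeric mixture held on reactor column in chloroacetate buffer (ionic strength 0.01, pH 2.20) at 37.5 °C for up to 90 min. Hydrolysis checked by the sf-BD-rHPLC method: Chiralcel OD-R separative column at 0 °C, water/acetonitrile 50:50 (v/v) eluent.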
# [2] = Configurational stability of compound in water-acetonitrile assessed as forward rate epimerization at 5 degC by dynamic HPLC analysis; assay type: physicochemical; conditions: buffer
# How it was run: (§1)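 Dynamic HPLC on the (3*,6R) epimeric mixture: isocratic Chiralcel OD-R column, water/acetonitrile 50:50 (v/v), run at temperatures of 5-37 °C. Sample at 100 μg/mL final, 20 μL injected, UV detection at 254 nm. Interconversion rate constants obtained from elution profiles by integration of the interconverting peak areas.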
# [3] = Configurational stability of compound in water-acetonitrile assessed as forward rate epimerization at 25 degC by dynamic HPLC analysis; assay type: physicochemical; conditions: buffer; how it was run: as §1
# [4] = Configurational stability of compound in water-acetonitrile assessed as forward rate epimerization at 37 degC by dynamic HPLC analysis; assay type: physicochemical; conditions: buffer; how it was run: as §1
# [5] = Configurational stability of compound in water-acetonitrile assessed as backward rate epimerization at 5 degC by dynamic HPLC analysis; assay type: physicochemical; conditions: buffer; how it was run: as §1
# [6] = Configurational stability of compound in water-acetonitrile assessed as backward rate epimerization at 25 degC by dynamic HPLC analysis; assay type: physicochemical; conditions: buffer; how it was run: as §1
# [7] = Configurational stability of compound in water-acetonitrile assessed as backward rate epimerization at 37 degC by dynamic HPLC analysis; assay type: physicochemical; conditions: buffer; how it was run: as §1
# [8] = Configurational stability of compound in water-acetonitrile assessed as forward equilibrium rate epimerization at 5 degC by dynamic HPLC analysis; assay type: physicochemical; conditions: buffer; how it was run: as §1
# [9] = Configurational stability of compound in water-acetonitrile assessed as forward equilibrium rate epimerization at 25 degC by dynamic HPLC analysis; assay type: physicochemical; conditions: buffer; how it was run: as §1
# [10] = Configurational stability of compound in water-acetonitrile assessed as forward equilibrium rate epimerization at 37 degC by dynamic HPLC analysis; assay type: physicochemical; conditions: buffer; how it was run: as §1
# [11] = Configurational stability of compound in water-acetonitrile assessed as forward rate equilibrium epimerization at pH 2.2 using C-8 column by stopped flow bidimensional recycling HPLC; assay type: physicochemical; conditions: buffer
# How it was run: (§2)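 Stopped-flow bidimensional recycling HPLC on the (3*,6R) epimeric mixture. Epimers separated on Chiralcel OD-R at 0 °C with water/acetonitrile 50:50 (v/v). One epimer is trapped on a Supelcosil LC-8 (C8) reactor column and epimerizes at 37.5 °C in chloroacetate buffer pH 2.20 or phosphate buffer pH 7.00 (ionic strength 0.01). Column recooled to 0 °C, epimers re-separated, n = 4. Rate constants from first-order reversible kinetics.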
# [12] = Configurational stability of compound in water-acetonitrile assessed as forward rate equilibrium epimerization at pH 7 using C-8 column by stopped flow bidimensional recycling HPLC; assay type: physicochemical; conditions: buffer; how it was run: as §2
# [13] = Configurational stability of compound in water-acetonitrile assessed as backward rate equilibrium epimerization at pH 2.2 using C-8 column by stopped flow bidimensional recycling HPLC; assay type: physicochemical; conditions: buffer; how it was run: as §2
# [14] = Configurational stability of compound in water-acetonitrile assessed as backward rate equilibrium epimerization at pH 7 using C-8 column by stopped flow bidimensional recycling HPLC; assay type: physicochemical; conditions: buffer; how it was run: as §2
# [15] = Configurational stability of compound in water-acetonitrile assessed as forward rate epimerization at pH 2.2 using C-8 column by stopped flow bidimensional recycling HPLC; assay type: physicochemical; conditions: buffer; how it was run: as §2
# [16] = Configurational stability of compound in water-acetonitrile assessed as forward rate epimerization at pH 7 using C-8 column by stopped flow bidimensional recycling HPLC; assay type: physicochemical; conditions: buffer; how it was run: as §2
# [17] = Configurational stability of compound in water-acetonitrile assessed as backward rate epimerization at pH 2.2 using C-8 column by stopped flow bidimensional recycling HPLC; assay type: physicochemical; conditions: buffer; how it was run: as §2
# [18] = Configurational stability of compound in water-acetonitrile assessed as backward rate epimerization at pH 7 using C-8 column by stopped flow bidimensional recycling HPLC; assay type: physicochemical; conditions: buffer; how it was run: as §2
# [19] = Configurational stability of compound in water-acetonitrile assessed as forward rate equilibrium epimerization at pH 2.2 using IAM column by stopped flow bidimensional recycling HPLC; assay type: physicochemical; conditions: artificial membrane
# How it was run: (§3)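 sf-BD-rHPLC with an IAM-based reactor column. (3*,6R) epimers separated on Chiralcel OD-R at 0 °C using water/acetonitrile 50:50 (v/v). Trapped epimer interconverts at 37.5 °C in chloroacetate buffer pH 2.20 or phosphate buffer pH 7.00 (ionic strength 0.01), then is re-separated at 0 °C, n = 4. Forward, backward and equilibrium rate constants derived from peak areas.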
# [20] = Configurational stability of compound in water-acetonitrile assessed as forward rate equilibrium epimerization at pH 7 using IAM column by stopped flow bidimensional recycling HPLC; assay type: physicochemical; conditions: artificial membrane; how it was run: as §3
# [21] = Configurational stability of compound in water-acetonitrile assessed as backward rate equilibrium epimerization at pH 2.2 using IAM column by stopped flow bidimensional recycling HPLC; assay type: physicochemical; conditions: artificial membrane; how it was run: as §3
# [22] = Configurational stability of compound in water-acetonitrile assessed as backward rate equilibrium epimerization at pH 7 using IAM column by stopped flow bidimensional recycling HPLC; assay type: physicochemical; conditions: artificial membrane; how it was run: as §3
# [23] = Configurational stability of compound in water-acetonitrile assessed as forward rate epimerization at pH 2.2 using IAM column by stopped flow bidimensional recycling HPLC; assay type: physicochemical; conditions: artificial membrane; how it was run: as §3
# [24] = Configurational stability of compound in water-acetonitrile assessed as forward rate epimerization at pH 7 using IAM column by stopped flow bidimensional recycling HPLC; assay type: physicochemical; conditions: artificial membrane; how it was run: as §3
# [25] = Configurational stability of compound in water-acetonitrile assessed as backward rate epimerization at pH 2.2 using IAM column by stopped flow bidimensional recycling HPLC; assay type: physicochemical; conditions: artificial membrane; how it was run: as §3
# [26] = Configurational stability of compound in water-acetonitrile assessed as backward rate epimerization at pH 7 using IAM column by stopped flow bidimensional recycling HPLC; assay type: physicochemical; conditions: artificial membrane; how it was run: as §3
# [27] = Configurational stability of compound assessed as half life using C-8 column by stopped flow bidimensional recycling HPLC; assay type: physicochemical; conditions: C-8 column (stationary phase); how it was run: as §2
# [28] = Configurational stability of compound assessed as half life using IAM column by stopped flow bidimensional recycling HPLC; assay type: physicochemical; conditions: IAM column (stationary phase); how it was run: as §3
# DIV7-10 = test: Positive allosteric modulation activity at AMPA receptor in Sprague-Dawley rat cortical neuronal DIV7-10 cells assessed as increase in kainate induced currents at 100 uM by patch clamp electrophysiological method; assay type: cell-based
# How it was run: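 Cortical neurons from newborn Sprague–Dawley rats: trypsin-dispersed, plated on poly-L-lysine and switched to BME/Neurobasal with B27 after 24 h, with 1 µM Ara-C added at DIV5. Whole-cell voltage-clamp at room temperature on DIV7-10 cells. Kainate-evoked currents recorded with co-application of epimeric mixture at 100 µM. Potentiation given as mean ± SE, n = 4.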
smiles,measurement,setting,value
CC1CN2c3c1cc(Cl)cc3S(=O)(=O)NC2C (stereo not given),Stability,[1],Stable
CC1NS(=O)(=O)c2cc(Cl)cc3c2N1C[C@@H]3C (mixture of isomers),K,[2],0.17 ×10⁻⁴ /s
same,K,[3],1.11 ×10⁻⁴ /s
same,K,[4],1.28 ×10⁻⁴ /s
same,K,[5],0.06 ×10⁻⁴ /s
same,K,[6],0.76 ×10⁻⁴ /s
same,K,[7],0.71 ×10⁻⁴ /s
same,K,[8],0.23 ×10⁻⁴ /s
same,K,[9],1.87 ×10⁻⁴ /s
same,K,[10],1.99 ×10⁻⁴ /s
same,K,[11],6.68 ×10⁻⁴ /s
same,K,[12],5.9 ×10⁻⁴ /s
same,K,[13],6.52 ×10⁻⁴ /s
same,K,[14],7.77 ×10⁻⁴ /s
same,K,[15],4.61 ×10⁻⁴ /s
same,K,[16],4.49 ×10⁻⁴ /s
same,K,[17],2.26 ×10⁻⁴ /s
same,K,[18],2.34 ×10⁻⁴ /s
same,K,[19],10.7 ×10⁻⁴ /s
same,K,[20],7.2 ×10⁻⁴ /s
same,K,[21],9.63 ×10⁻⁴ /s
same,K,[22],8.93 ×10⁻⁴ /s
same,K,[23],6.68 ×10⁻⁴ /s
same,K,[24],5.3 ×10⁻⁴ /s
same,K,[25],3.48 ×10⁻⁴ /s
same,K,[26],2.75 ×10⁻⁴ /s
same,half-life,[27],10 min
same,half-life,[28],10 min
same,Activity,DIV7-10,112%
CC1NS(=O)(=O)c2cc(Cl)cc3c2N1C[C@H]3C (mixture of isomers),Activity,DIV7-10,250%
